Laboratory results published in ChEMBL document CHEMBL1833891, “New inhibitors of colony spreading in Bacillus subtilis and Bacillus anthracis” (Bioorg Med Chem Lett, 2011).
Calls of active or inactive are those of the source. No cut-off for these calls is given here.

How the values were obtained:
Bacillus subtilis [1] = assay: Antibacterial activity against Bacillus subtilis NCIB 3610 DS1677 harboring marker-less hag mutant assessed as inhibition of surface colony-spreading at 15 ug/ml after overnight incubation at 32 degree C relative to control; format: functional; conditions: subsp. subtilis str. NCIB 3610 DS1677
In short: (§1)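 DS1677 inoculated at the centre of Tryptic soy broth soft agar (7 g L⁻¹) containing compound, incubated, then average colony diameter measured. % inhibition of spreading is relative to a DMSO control. Duplicate or triplicate, with the assay repeated if replicates differed by >10% in diameter. NPG isomers at 30 µg mL⁻¹, other compounds at 15 µg mL⁻¹.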

Bacillus subtilis [2] = assay: Antibacterial activity against Bacillus subtilis NCIB 3610 DS1677 harboring marker-less hag mutant assessed as inhibition of surface colony-spreading at 30 ug/ml after overnight incubation at 32 degree C relative to control; format: functional; conditions: subsp. subtilis str. NCIB 3610 DS1677; in short: as §1
Proteus mirabilis = assay: Antibacterial activity against Proteus mirabilis 7002 assessed as inhibition of swarming by plate swarm assay; format: functional, organism-based
In short: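 Proteus plate swarm assay. Each compound at 75 µg mL⁻¹ in the plate, with swarming judged by visible effect.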

Bacillus subtilis [3] = assay: Antibacterial activity against Bacillus subtilis NCIB 3610 DS1677 harboring marker-less hag mutant assessed as inhibition of surface colony-spreading at 75 ug/ml after 24 hrs relative to control; format: functional; conditions: subsp. subtilis str. NCIB 3610 DS1677
In short: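 Marker-less hag mutant DS1677 on MK agarose (semi-solid, complete defined nutrients) plates containing 75 µg mL⁻¹ compound in DMSO. Control plates contained 75 µg mL⁻¹ DMSO. Colony spreading compared with control.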

Bacillus anthracis [4] = assay: Antibacterial activity against Bacillus anthracis Sterne assessed as inhibition of surface colony-spreading at 75 ug after overnight incubation; format: functional, organism-based
Bacillus anthracis [5] = assay: Antibacterial activity against Bacillus anthracis Sterne assessed as inhibition of surface colony-spreading after overnight incubation; format: functional, organism-based
Bacillus subtilis [6] = assay: Antibacterial activity against erythromycin-lincomycin resistant Bacillus subtilis NCIB 3610 DS64 harboring hag deletion mutant assessed as inhibition of surface colony-spreading at 75 ug/ml after 24 hrs relative to control; format: functional; conditions: subsp. subtilis str. NCIB 3610 DS64
In short: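 hag mutant DS64 (MLS antibiotic marker) inoculated at the centre of MK agarose plates with or without 75 µg mL⁻¹ compound, grown 24 h at 37 °C. Surface film spreading scored against the untreated plate.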

Bacillus subtilis [7] = assay: Antibacterial activity against Bacillus subtilis NCIB 3610 DS1677 harboring marker-less hag mutant assessed as inhibition of surface colony-spreading after 16 hrs relative to control; format: functional; conditions: subsp. subtilis str. NCIB 3610 DS1677, 16 h
In short: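 B. subtilis hag deletion strain DS1677: 3 µL of an overnight LB culture spotted on Tryptic soy broth agar (7 g L⁻¹), dried 3–4 h, with graded inhibitor levels. Plates in duplicate, grown 16 h at 32 °C. IC50 derived from measured colony diameters.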

With `NS(=O)(=O)c1ccc(C(O)C(O)CO)cc1` (mixture of isomers) the inhibition at 15 µg/mL (Bacillus subtilis [1]) was 4.5%.
In the case of `O=[N+]([O-])c1ccc([C@H](O)[C@H](O)CO)cc1`, the inhibition at 30 µg/mL (Bacillus subtilis [2]) is reported as 1.5%, the inhibition (Proteus mirabilis) is reported as “inactive” and the inhibition (Bacillus subtilis [3]) is reported as “inactive”.
`COC[C@H](OC)[C@H](OC)c1ccc(S(C)(=O)=O)cc1` gave an inhibition at 15 µg/mL (Bacillus subtilis [1]) of 18.5%.
`OCC(O)C(O)c1ccccc1` (mixture of isomers) was tested, and the inhibition at 15 µg/mL (Bacillus subtilis [1]) was 12.9%.
For `CSc1ccc(C(O)C(O)CO)cc1` (mixture of isomers), the inhibition at 15 µg/mL (Bacillus subtilis [1]) was 0%.
`COC[C@H](O)[C@H](OC)c1ccc(S(C)(=O)=O)cc1` showed an inhibition at 15 µg/mL (Bacillus subtilis [1]) of 0%.
Compound `CS(=O)(=O)c1ccc([C@H](O)[C@H](O)CO)cc1` has an inhibition at 15 µg/mL (Bacillus subtilis [1]) of 1.6%.
`COC[C@H](O)[C@H](O)c1ccc(S(C)(=O)=O)cc1` gave an inhibition at 15 µg/mL (Bacillus subtilis [1]) of 10.1%.
Work on `CO[C@H](c1ccc(S(C)(=O)=O)cc1)[C@@H](O)CO` yielded an inhibition at 15 µg/mL (Bacillus subtilis [1]) of 0%.
With `CS(=O)(=O)c1ccc([C@@H](O)[C@H](O)CO)cc1` the inhibition (Bacillus anthracis [4]) was “Active” and the inhibition at 15 µg/mL (Bacillus subtilis [1]) was 69.1%.
`CS(=O)(=O)c1ccc([C@H](O)[C@@H](O)CO)cc1` was tested, and the inhibition at 15 µg/mL (Bacillus subtilis [1]) was 0%.
With `CS(=O)(=O)c1cccc(C(O)C(O)CO)c1` (mixture of isomers) the inhibition at 15 µg/mL (Bacillus subtilis [1]) was 10.5%.
`CS(=O)(=O)c1ccccc1[C@@H](O)[C@@H](O)CO` showed an inhibition at 15 µg/mL (Bacillus subtilis [1]) of 0%.
In the case of `CS(=O)(=O)c1ccc([C@@H](O)[C@@H](O)CO)cc1`, the inhibition (Bacillus anthracis [4]) is reported as “Active”, the IC50 (Bacillus anthracis [5]) is reported as 12 µM and the inhibition at 15 µg/mL (Bacillus subtilis [1]) is reported as 95.3%.
With `O=[N+]([O-])c1ccc(C(O)C(O)CO)cc1` (stereo not given) the inhibition (Bacillus subtilis [6]) was “Active”.
In the case of `O=[N+]([O-])c1ccc([C@H](O)[C@@H](O)CO)cc1`, the inhibition at 30 µg/mL (Bacillus subtilis [2]) is reported as 0%, the inhibition (Proteus mirabilis) is reported as “inactive” and the inhibition (Bacillus subtilis [3]) is reported as “inactive”.
`OCC(O)C(O)c1ccc(O)cc1` (mixture of isomers) showed an inhibition at 15 µg/mL (Bacillus subtilis [1]) of 12.9%.
In the case of `C=C[C@H](O)c1ccc(S(C)(=O)=O)cc1`, the inhibition at 15 µg/mL (Bacillus subtilis [1]) is reported as 21.3%.
For `O=[N+]([O-])c1ccc([C@@H](O)[C@H](O)CO)cc1`, the inhibition at 30 µg/mL (Bacillus subtilis [2]) was 16.1%, the inhibition (Proteus mirabilis) was “Active” and the inhibition (Bacillus subtilis [3]) was “inactive”.
`O=[N+]([O-])c1ccc([C@@H](O)[C@@H](O)CO)cc1` was tested, and the inhibition at 30 µg/mL (Bacillus subtilis [2]) was 24.8%, the IC50 (Bacillus subtilis [7]) was 122 µM and the IC50 (Bacillus anthracis [5]) was greater than 150 µM. The inhibition (Proteus mirabilis) was “Active” and the inhibition (Bacillus subtilis [3]) was “Active”.
With `CS(=O)(=O)Oc1ccc(C(O)C(O)CO)cc1` (mixture of isomers) the inhibition at 15 µg/mL (Bacillus subtilis [1]) was 11.5%.
`COC(=O)c1ccc(C(O)C(O)CO)cc1` (mixture of isomers) gave an inhibition at 15 µg/mL (Bacillus subtilis [1]) of 0%.
